Tests used:
Assay type in all cases: functional
CCRF-CEM = assay: Growth inhibition of human CCRF-CEM cells incubated for 48 hrs by sulforhodamine B assay
Outline: (§1)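 NCI five-dose screen covering 0.01–100 µM, prepared as 10-fold or ½-log dilutions from DMSO stock. Cells in RPMI 1640 with 5% FBS were exposed for 48 h at 37 °C after 24 h preincubation. Adherent cells were fixed with TCA (final 10%) and suspension cells were settled before fixing. Stain was SRB, read at 515 nm. GI50 = 50% reduction in net protein increase versus control, with Tz taken at drug addition.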

K562 = assay: Growth inhibition of human K562 cells incubated for 48 hrs by sulforhodamine B assay; outline: as §1
MOLT-4 = assay: Growth inhibition of human MOLT-4 cells incubated for 48 hrs by sulforhodamine B assay
Outline: (§2)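 NCI five-dose screen (0.01–100 µM; five concentrations plus control). Cells grown in RPMI 1640/5% FBS/2 mM L-glutamine and preincubated 24 h, with time-zero plates TCA-fixed. Drug exposure 48 h at 37 °C, followed by SRB protein staining and reading at 515 nm. GI50 is the concentration at [(Ti-Tz)/(C-Tz)]×100 = 50.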

A549 = assay: Growth inhibition of human A549 cells incubated for 48 hrs by sulforhodamine B assay; outline: as §1
HOP-62 = assay: Growth inhibition of human HOP-62 cells incubated for 48 hrs by sulforhodamine B assay; outline: as §1
HOP-92 = assay: Growth inhibition of human HOP-92 cells incubated for 48 hrs by sulforhodamine B assay; outline: as §1
NCI-H226 = assay: Growth inhibition of human NCI-H226 cells incubated for 48 hrs by sulforhodamine B assay; outline: as §2
NCI-H23 = assay: Growth inhibition of human NCI-H23 cells incubated for 48 hrs by sulforhodamine B assay; outline: as §2
NCI-H322M = assay: Growth inhibition of human NCI-H322M cells incubated for 48 hrs by sulforhodamine B assay; outline: as §2
NCI-H522 = assay: Growth inhibition of human NCI-H522 cells incubated for 48 hrs by sulforhodamine B assay; outline: as §2
COLO 205 = assay: Growth inhibition of human COLO 205 cells incubated for 48 hrs by sulforhodamine B assay; outline: as §1
HCT-116 = assay: Growth inhibition of human HCT-116 cells incubated for 48 hrs by sulforhodamine B assay; outline: as §1
HCT-29 = assay: Growth inhibition of human […] cells incubated for 48 hrs by sulforhodamine B assay; outline: as §1
SW-620 = assay: Growth inhibition of human SW-620 cells incubated for 48 hrs by sulforhodamine B assay
Outline: (§3)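 NCI five-dose assay, with drug stocks in DMSO diluted in medium to five concentrations (10-fold or ½-log series). Cells in RPMI 1640/5% FBS were pre-incubated 24 h, and time-zero plates were TCA-fixed at drug addition. After 48 h at 37 °C, cells were TCA-fixed, SRB-stained and read at 515 nm. GI50 is from [(Ti-Tz)/(C-Tz)]×100 = 50, TGI from Ti = Tz, and LC50 from [(Ti-Tz)/Tz]×100 = -50.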

SF-268 = assay: Growth inhibition of human SF-268 cells incubated for 48 hrs by sulforhodamine B assay; outline: as §2
SF-295 = assay: Growth inhibition of human SF-295 cells incubated for 48 hrs by sulforhodamine B assay; outline: as §2
SF-539 = assay: Growth inhibition of human SF-539 cells incubated for 48 hrs by sulforhodamine B assay; outline: as §2
SNB-19 = assay: Growth inhibition of human SNB-19 cells incubated for 48 hrs by sulforhodamine B assay; outline: as §2
SNB-75 = assay: Growth inhibition of human SNB-75 cells incubated for 48 hrs by sulforhodamine B assay; outline: as §2
U-251 = assay: Growth inhibition of human U-251 cells incubated for 48 hrs by sulforhodamine B assay; outline: as §3
Malme-3M = assay: Growth inhibition of human Malme-3M cells incubated for 48 hrs by sulforhodamine B assay; outline: as §2
M14 = assay: Growth inhibition of human M14 cells incubated for 48 hrs by sulforhodamine B assay; outline: as §1
MDA-MB-435 = assay: Growth inhibition of human MDA-MB-435 cells incubated for 48 hrs by sulforhodamine B assay; outline: as §1
SK-MEL-28 = assay: Growth inhibition of human SK-MEL-28 cells incubated for 48 hrs by sulforhodamine B assay; outline: as §2
UACC-257 = assay: Growth inhibition of human UACC-257 cells incubated for 48 hrs by sulforhodamine B assay; outline: as §3
UACC-62 = assay: Growth inhibition of human UACC-62 cells incubated for 48 hrs by sulforhodamine B assay; outline: as §3
OVCAR-5 = assay: Growth inhibition of human OVCAR-5 cells incubated for 48 hrs by sulforhodamine B assay; outline: as §2
OVCAR-8 = assay: Growth inhibition of human OVCAR-8 cells incubated for 48 hrs by sulforhodamine B assay; outline: as §2
NCI/ADR-RES = assay: Growth inhibition of human NCI/ADR-RES cells incubated for 48 hrs by sulforhodamine B assay; outline: as §2
786-0 = assay: Growth inhibition of human 786-0 cells incubated for 48 hrs by sulforhodamine B assay; outline: as §1
A498 = assay: Growth inhibition of human A498 cells incubated for 48 hrs by sulforhodamine B assay; outline: as §3
ACHN = assay: Growth inhibition of human ACHN cells incubated for 48 hrs by sulforhodamine B assay; outline: as §1
CAKI-1 = assay: Growth inhibition of human CAKI-1 cells incubated for 48 hrs by sulforhodamine B assay; outline: as §1
SN12C = assay: Growth inhibition of human SN12C cells incubated for 48 hrs by sulforhodamine B assay; outline: as §2
TK-10 = assay: Growth inhibition of human TK-10 cells incubated for 48 hrs by sulforhodamine B assay; outline: as §3
UO-31 = assay: Growth inhibition of human UO-31 cells incubated for 48 hrs by sulforhodamine B assay; outline: as §3
PC-3 = assay: Growth inhibition of human PC-3 cells incubated for 48 hrs by sulforhodamine B assay; outline: as §2
DU-145 = assay: Growth inhibition of human DU-145 cells incubated for 48 hrs by sulforhodamine B assay; outline: as §1
MCF7 = assay: Growth inhibition of human MCF7 cells incubated for 48 hrs by sulforhodamine B assay; outline: as §1
MDA-MB-231 = assay: Growth inhibition of human MDA-MB-231 cells incubated for 48 hrs by sulforhodamine B assay; outline: as §1
BT-549 = assay: Growth inhibition of human BT-549 cells incubated for 48 hrs by sulforhodamine B assay; outline: as §1
T47D = assay: Growth inhibition of human T47D cells incubated for 48 hrs by sulforhodamine B assay; outline: as §3
MDA-MB-468 = assay: Growth inhibition of human MDA-MB-468 cells incubated for 48 hrs by sulforhodamine B assay; outline: as §1

`COc1cc2nc(-c3ccc(C(F)(F)F)cc3)cc(OCCCN3CCCC3)c2cc1OC` was tested, and the GI50 (CCRF-CEM) was 1080 nM, the GI50 (K562) was 475 nM and the GI50 (MOLT-4) was 994 nM. For the same compound, the GI50 (A549) was 653 nM, the GI50 (HOP-62) was 1030 nM and the GI50 (HOP-92) was 460 nM. It also gave a GI50 (NCI-H226) of 343 nM, a GI50 (NCI-H23) of 1910 nM and a GI50 (NCI-H322M) of 6770 nM. For the same compound, the GI50 (NCI-H522) was 1740 nM, the GI50 (COLO 205) was 401 nM and the GI50 (HCT-116) was 456 nM. For the same compound, the GI50 (HCT-29) was 446 nM, the GI50 (SW-620) was 1620 nM and the GI50 (SF-268) was 2390 nM. For the same compound, the GI50 (SF-295) was 328 nM, the GI50 (SF-539) was 1870 nM and the GI50 (SNB-19) was 2770 nM. The GI50 (SNB-75) was 1850 nM, the GI50 (U-251) was 1050 nM and the GI50 (Malme-3M) was 1010 nM. It also gave a GI50 (M14) of 336 nM, a GI50 (MDA-MB-435) of 709 nM and a GI50 (SK-MEL-28) of 1200 nM. The GI50 (UACC-257) was 1410 nM, the GI50 (UACC-62) was 1380 nM and the GI50 (OVCAR-5) was 803 nM. For the same compound, the GI50 (OVCAR-8) was 806 nM, the GI50 (NCI/ADR-RES) was 458 nM and the GI50 (786-0) was 2130 nM. It also gave a GI50 (A498) of 1580 nM, a GI50 (ACHN) of 812 nM and a GI50 (CAKI-1) of 188 nM. For the same compound, the GI50 (SN12C) was 673 nM, the GI50 (TK-10) was 3240 nM and the GI50 (UO-31) was 2020 nM. The GI50 (PC-3) was 1070 nM, the GI50 (DU-145) was 1370 nM and the GI50 (MCF7) was 976 nM. It also gave a GI50 (MDA-MB-231) of 565 nM, a GI50 (BT-549) of 1990 nM and a GI50 (T47D) of 472 nM. It also gave a GI50 (MDA-MB-468) of 885 nM.
For `COc1cc2nc(-c3ccc(Cl)cc3)cc(OCCCN3CCCC3)c2cc1OC`, the GI50 (CCRF-CEM) was 2140 nM, the GI50 (K562) was 1060 nM and the GI50 (MOLT-4) was 1500 nM. It also gave a GI50 (A549) of 1520 nM, a GI50 (HOP-62) of 1380 nM and a GI50 (HOP-92) of 850 nM. The GI50 (NCI-H226) was 898 nM, the GI50 (NCI-H23) was 2450 nM and the GI50 (NCI-H322M) was 3360 nM. It also gave a GI50 (NCI-H522) of 2360 nM, a GI50 (COLO 205) of 459 nM and a GI50 (HCT-116) of 699 nM. It also gave a GI50 (HCT-29) of 454 nM, a GI50 (SW-620) of 3120 nM and a GI50 (SF-268) of 2530 nM. The GI50 (SF-295) was 1220 nM, the GI50 (SF-539) was 2440 nM and the GI50 (SNB-19) was 3140 nM. For the same compound, the GI50 (SNB-75) was 1730 nM, the GI50 (U-251) was 1790 nM and the GI50 (Malme-3M) was 1680 nM. It also gave a GI50 (M14) of 402 nM, a GI50 (MDA-MB-435) of 2720 nM and a GI50 (SK-MEL-28) of 1480 nM. For the same compound, the GI50 (UACC-257) was 1960 nM, the GI50 (UACC-62) was 2030 nM and the GI50 (OVCAR-5) was 1030 nM. The GI50 (OVCAR-8) was 1190 nM, the GI50 (NCI/ADR-RES) was 683 nM and the GI50 (786-0) was 2780 nM. The GI50 (A498) was 2190 nM, the GI50 (ACHN) was 1930 nM and the GI50 (CAKI-1) was 303 nM. It also gave a GI50 (SN12C) of 914 nM, a GI50 (TK-10) of 2330 nM and a GI50 (UO-31) of 1720 nM. The GI50 (PC-3) was 1760 nM, the GI50 (DU-145) was 2150 nM and the GI50 (MCF7) was 1330 nM. It also gave a GI50 (MDA-MB-231) of 907 nM, a GI50 (BT-549) of 1770 nM and a GI50 (T47D) of 1020 nM. It also gave a GI50 (MDA-MB-468) of 1280 nM.
`COc1cc2nc(-c3ccc(C(F)(F)F)cc3)cc(OCCCN3CCOCC3)c2cc1OC` showed a GI50 (CCRF-CEM) of 2790 nM, a GI50 (K562) of 1180 nM and a GI50 (MOLT-4) of 2510 nM. It also gave a GI50 (A549) of 1040 nM, a GI50 (HOP-62) of 1670 nM and a GI50 (HOP-92) of 1000 nM. It also gave a GI50 (NCI-H226) of 406 nM, a GI50 (NCI-H23) of 2360 nM and a GI50 (NCI-H322M) of 10500 nM. It also gave a GI50 (NCI-H522) of 2520 nM, a GI50 (COLO 205) of 529 nM and a GI50 (HCT-116) of 583 nM. The GI50 (HCT-29) was 540 nM, the GI50 (SW-620) was 3510 nM and the GI50 (SF-268) was 5700 nM. For the same compound, the GI50 (SF-295) was 349 nM, the GI50 (SNB-19) was 2910 nM and the GI50 (SNB-75) was 2460 nM. It also gave a GI50 (U-251) of 1400 nM, a GI50 (Malme-3M) of 1380 nM and a GI50 (M14) of 355 nM. The GI50 (MDA-MB-435) was 1200 nM, the GI50 (SK-MEL-28) was 1440 nM and the GI50 (UACC-257) was 1670 nM. For the same compound, the GI50 (UACC-62) was 628 nM, the GI50 (OVCAR-5) was 1920 nM and the GI50 (OVCAR-8) was 1950 nM. For the same compound, the GI50 (NCI/ADR-RES) was 640 nM, the GI50 (786-0) was 1760 nM and the GI50 (A498) was 1510 nM. The GI50 (ACHN) was 2010 nM, the GI50 (CAKI-1) was 167 nM and the GI50 (SN12C) was 675 nM. For the same compound, the GI50 (TK-10) was 13900 nM, the GI50 (UO-31) was 1770 nM and the GI50 (PC-3) was 2190 nM. The GI50 (DU-145) was 10100 nM, the GI50 (MCF7) was 1550 nM and the GI50 (MDA-MB-231) was 498 nM. It also gave a GI50 (BT-549) of 5000 nM, a GI50 (T47D) of 654 nM and a GI50 (MDA-MB-468) of 1240 nM.
